For 2 molecules, IC50 results are on record in ChEMBL document CHEMBL3526063, “Metabolism and pharmacokinetics of JM6 in mice: JM6 is not a prodrug for Ro-61-8048” (Drug Metab Dispos, 2012).

Molecules are shown by their SMILES.

Assay [1] concerns the target Kynurenine 3-monooxygenase (Mus musculus, UniProt Q91WN4). Nature of the assay: Inhibition of C57BL/6J mouse KMO assessed as 3-hydroxykynurenine formation preincubated for 5 mins using 100 uM kynurenine as substrate by LC-MS/MS analysis. In outline:
(§1)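 Liver mitochondrial KMO preparation (mouse C57 BL/6J, rat Wistar, human) at 0.3 mg protein/mL in 100 mM potassium phosphate pH 7.4 with 200 µM NADPH, 0.4 U/mL G6PDH, 3 mM glucose 6-phosphate. Compound pre-incubated 5 min at 25°C, then 100 µM kynurenine added; 40 min (rodent) or 60 min (human). Stopped with TCA; 3-hydroxykynurenine by LC-MS/MS. IC50 from 8-point 3-fold dilutions (top 3 or 30 µM), triplicates, n≥2 runs.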

The target of assay [2] is Kynurenine 3-monooxygenase (Rattus norvegicus, UniProt O88867). Nature of the assay: Inhibition of Wistar rat KMO assessed as 3-hydroxykynurenine formation preincubated for 5 mins using 100 uM kynurenine as substrate by LC-MS/MS analysis. In outline:
as §1

In assay [3] the target is Kynurenine 3-monooxygenase (Homo sapiens, UniProt O15229). Nature of the assay: Inhibition of human KMO assessed as 3-hydroxykynurenine formation preincubated for 5 mins using 100 uM kynurenine as substrate by LC-MS/MS analysis. In outline:
as §1

Kynurenine 3-monooxygenase (Mus musculus, UniProt Q91WN4), sequence (Q91WN4 whole entry): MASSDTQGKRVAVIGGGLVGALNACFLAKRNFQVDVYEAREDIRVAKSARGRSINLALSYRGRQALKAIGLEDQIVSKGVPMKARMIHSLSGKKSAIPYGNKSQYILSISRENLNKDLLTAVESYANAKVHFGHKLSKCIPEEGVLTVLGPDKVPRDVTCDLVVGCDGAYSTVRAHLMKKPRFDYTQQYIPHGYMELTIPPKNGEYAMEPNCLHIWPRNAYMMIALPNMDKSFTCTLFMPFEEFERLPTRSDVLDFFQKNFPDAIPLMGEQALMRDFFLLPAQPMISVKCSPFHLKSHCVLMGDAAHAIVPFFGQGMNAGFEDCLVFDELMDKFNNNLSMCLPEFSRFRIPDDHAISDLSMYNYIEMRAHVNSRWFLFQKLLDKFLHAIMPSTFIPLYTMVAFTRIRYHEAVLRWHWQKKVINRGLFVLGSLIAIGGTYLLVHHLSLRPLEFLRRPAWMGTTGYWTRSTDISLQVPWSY
Kynurenine 3-monooxygenase (Homo sapiens, UniProt O15229), sequence (O15229 whole entry): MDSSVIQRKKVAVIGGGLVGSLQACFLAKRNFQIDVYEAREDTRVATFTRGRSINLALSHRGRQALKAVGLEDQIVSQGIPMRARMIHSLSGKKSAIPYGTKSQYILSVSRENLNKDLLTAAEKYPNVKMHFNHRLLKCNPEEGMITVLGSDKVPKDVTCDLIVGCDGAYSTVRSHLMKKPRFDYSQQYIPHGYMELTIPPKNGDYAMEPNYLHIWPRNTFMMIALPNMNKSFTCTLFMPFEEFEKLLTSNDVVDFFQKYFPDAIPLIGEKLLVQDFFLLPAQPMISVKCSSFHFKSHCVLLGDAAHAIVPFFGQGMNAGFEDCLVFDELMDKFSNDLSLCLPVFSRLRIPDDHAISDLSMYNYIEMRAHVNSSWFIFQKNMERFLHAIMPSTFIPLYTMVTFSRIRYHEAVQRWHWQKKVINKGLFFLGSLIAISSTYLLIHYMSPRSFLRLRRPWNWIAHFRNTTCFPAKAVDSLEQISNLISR
Kynurenine 3-monooxygenase (Rattus norvegicus, UniProt O88867), sequence (O88867 whole entry): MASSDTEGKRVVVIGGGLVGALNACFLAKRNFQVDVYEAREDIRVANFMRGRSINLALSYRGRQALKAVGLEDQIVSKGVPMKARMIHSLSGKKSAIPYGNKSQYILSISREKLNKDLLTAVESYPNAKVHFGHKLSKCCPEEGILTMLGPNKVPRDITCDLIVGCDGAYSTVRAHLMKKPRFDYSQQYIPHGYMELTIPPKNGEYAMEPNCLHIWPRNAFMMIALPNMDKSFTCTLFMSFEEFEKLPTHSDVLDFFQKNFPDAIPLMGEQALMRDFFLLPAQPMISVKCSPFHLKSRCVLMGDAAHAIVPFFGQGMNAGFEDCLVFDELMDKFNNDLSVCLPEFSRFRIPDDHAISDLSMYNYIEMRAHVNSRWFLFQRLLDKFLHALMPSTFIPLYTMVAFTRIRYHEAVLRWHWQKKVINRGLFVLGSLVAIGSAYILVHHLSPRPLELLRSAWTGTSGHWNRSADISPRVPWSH

As usually defined, the IC50 is the midpoint of a concentration-inhibition curve. As for `COc1ccc(S(=O)(=O)Nc2nc(-c3cccc([N+](=O)[O-])c3)c(CN)s2)cc1OC`, the half-inhibitory concentration (IC50) in assay [1] worked out at 27 µM; in assay [2], 10 µM; in assay [3] it was 17 µM.
Consider `COc1ccc(S(=O)(=O)Nc2nc(-c3cccc([N+](=O)[O-])c3)c(CO)s2)cc1OC`, for which the results for the IC50 in assay [1], in assay [2] and in assay [3] were 22 µM, 11 µM and 39 µM, respectively.
